In ChEMBL document CHEMBL4732129, “Rationally designed N-phenylsulfonylindoles as a tool for the analysis of the non-basic 5-HTR ligands binding mode” (Eur J Med Chem, 2021):
Activity calls are given as the source filed them. No cut-off for these calls is given here.

Assays:
[1] = target: 5-hydroxytryptamine receptor 6 (Homo sapiens, UniProt P50406); assay: Displacement of [3H]-LSD from human 5-HT6 receptor incubated for 1 hr by microbeta counting method
Method in brief: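 Human receptor membranes from homogenized cell pellets, centrifuged twice at 35 000 g with a 15 min 37°C incubation between spins. Buffer 50 mM Tris–HCl, 0.5 mM EDTA, 4 mM MgCl2. Radioligand 2 nM [3H]-LSD. Nonspecific binding defined with 10 μM methiothepine. Incubated 1 h at 37°C, ended by filtration. Triplicates at 7–8 concentrations (10⁻¹¹–10⁻⁴ M). Ki by Cheng-Prusoff, means of ≥2 experiments.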

[2] = Dissociation constant, pKa of the compound; type: physicochemical
[3] = target: 5-hydroxytryptamine receptor 7 (Homo sapiens) (UniProt P34969); assay: Displacement of [3H]-5-CT from 5-HT7b receptor (unknown origin) incubated for 1 hr by microbeta counting method
Chain of 5-hydroxytryptamine receptor 7 (Homo sapiens) (P34969 whole entry): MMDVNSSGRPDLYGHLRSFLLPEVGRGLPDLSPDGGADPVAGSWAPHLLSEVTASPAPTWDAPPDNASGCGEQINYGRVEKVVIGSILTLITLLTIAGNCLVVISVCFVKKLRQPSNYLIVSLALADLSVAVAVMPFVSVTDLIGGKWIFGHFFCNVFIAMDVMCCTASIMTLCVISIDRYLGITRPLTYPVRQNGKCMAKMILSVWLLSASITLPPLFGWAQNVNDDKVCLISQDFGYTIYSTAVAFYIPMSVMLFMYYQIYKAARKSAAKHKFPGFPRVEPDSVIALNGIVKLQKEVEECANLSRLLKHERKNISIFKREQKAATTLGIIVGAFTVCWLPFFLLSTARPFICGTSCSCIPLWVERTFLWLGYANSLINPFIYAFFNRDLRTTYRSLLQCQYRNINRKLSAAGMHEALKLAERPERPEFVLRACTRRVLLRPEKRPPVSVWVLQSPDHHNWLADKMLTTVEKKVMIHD
Method in brief: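 Membranes from thawed cell pellets, homogenized and centrifuged twice at 35 000 g (20 min, 4°C) with a 15 min 37°C incubation between spins. Buffer 50 mM Tris–HCl, 4 mM MgCl2, 10 μM pargyline, 0.1% ascorbate. Radioligand 0.6 nM [3H]-5-CT. Nonspecific binding defined with 10 μM 5-HT. Incubated 1 h at 37°C, ended by rapid filtration. Triplicates at 7–8 concentrations (10⁻¹¹–10⁻⁴ M). Ki by Cheng-Prusoff, means of ≥2 experiments.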

[4] = target: 5-hydroxytryptamine receptor 2A (Homo sapiens, UniProt P28223); assay: Binding affinity to 5-HT2A receptor (unknown origin) incubated for 1 hr by microbeta counting based displacement assay
Chain of 5-hydroxytryptamine receptor 2A (P28223 whole entry): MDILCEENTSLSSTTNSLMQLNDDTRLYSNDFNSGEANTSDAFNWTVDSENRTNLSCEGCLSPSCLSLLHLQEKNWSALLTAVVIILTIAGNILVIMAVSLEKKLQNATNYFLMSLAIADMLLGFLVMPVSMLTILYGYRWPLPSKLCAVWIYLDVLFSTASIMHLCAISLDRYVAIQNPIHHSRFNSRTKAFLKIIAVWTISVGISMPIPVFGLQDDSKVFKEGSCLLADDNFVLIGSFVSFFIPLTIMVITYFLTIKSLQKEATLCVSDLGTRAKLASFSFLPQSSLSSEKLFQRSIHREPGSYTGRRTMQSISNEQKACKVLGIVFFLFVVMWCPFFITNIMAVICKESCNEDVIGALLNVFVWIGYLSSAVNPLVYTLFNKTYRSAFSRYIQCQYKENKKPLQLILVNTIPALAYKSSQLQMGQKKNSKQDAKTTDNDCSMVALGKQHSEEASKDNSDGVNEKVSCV

D(2) dopamine receptor = D(2) dopamine receptor (Homo sapiens, UniProt P14416); assay: Displacement of [3H]-Raclopride from dopamine D2 receptor (unknown origin) incubated for 1 hr by microbeta counting method
Chain of D(2) dopamine receptor (P14416 whole entry): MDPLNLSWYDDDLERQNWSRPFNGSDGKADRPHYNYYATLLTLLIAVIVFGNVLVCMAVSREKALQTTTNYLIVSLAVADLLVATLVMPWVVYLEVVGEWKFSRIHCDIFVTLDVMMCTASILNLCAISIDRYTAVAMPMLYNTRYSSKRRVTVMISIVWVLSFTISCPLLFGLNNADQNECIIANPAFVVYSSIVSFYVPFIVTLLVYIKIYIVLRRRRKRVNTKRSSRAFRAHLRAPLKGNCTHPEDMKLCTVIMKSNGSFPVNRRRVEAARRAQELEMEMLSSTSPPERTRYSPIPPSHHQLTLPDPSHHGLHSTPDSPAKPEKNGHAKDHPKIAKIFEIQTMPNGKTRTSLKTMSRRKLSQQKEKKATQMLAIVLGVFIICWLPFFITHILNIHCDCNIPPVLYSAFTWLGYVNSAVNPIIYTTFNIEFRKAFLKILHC
Method in brief: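 D2L receptor membranes from cell pellets, homogenized and spun twice at 35 000 g with a 15 min 37°C step between spins. Buffer 50 mM Tris–HCl, 1 mM EDTA, 4 mM MgCl2, 120 mM NaCl, 5 mM KCl, 1.5 mM CaCl2, 0.1% ascorbate. Radioligand [3H]-raclopride. Nonspecific binding defined with 1 μM (+)butaclamol. Incubated 1 h at 37°C, then filtered. Triplicates at 7–8 concentrations (10⁻¹¹–10⁻⁴ M). Ki by Cheng-Prusoff, means of ≥2 experiments.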

[5] = target: T1, 5-hydroxytryptamine receptor 1A (Homo sapiens) (UniProt P08908); assay: (§1) Displacement of [3H]-8-OH-DPAT from 5-HT1A receptor (unknown origin) incubated for 1 hr by microbeta counting method
T1 sequence (whole entry): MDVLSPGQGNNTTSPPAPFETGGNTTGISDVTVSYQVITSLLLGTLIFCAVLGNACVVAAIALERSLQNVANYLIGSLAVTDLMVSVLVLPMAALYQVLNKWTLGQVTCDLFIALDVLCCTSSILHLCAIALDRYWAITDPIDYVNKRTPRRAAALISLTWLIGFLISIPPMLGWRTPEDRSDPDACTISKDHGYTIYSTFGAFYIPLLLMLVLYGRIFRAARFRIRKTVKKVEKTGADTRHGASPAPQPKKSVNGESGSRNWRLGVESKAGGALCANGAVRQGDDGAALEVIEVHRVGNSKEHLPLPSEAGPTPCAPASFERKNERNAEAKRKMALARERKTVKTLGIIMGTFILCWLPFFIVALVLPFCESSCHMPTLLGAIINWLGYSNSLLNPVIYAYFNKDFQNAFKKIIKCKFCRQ
Method in brief: (§2)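 Membranes prepared from cell pellets by homogenization and two 35 000 g spins with a 15 min 37°C step between them. Buffer 50 mM Tris–HCl, 0.1 mM EDTA, 4 mM MgCl2, 10 μM pargyline, 0.1% ascorbate. Radioligand 1.5 nM [3H]-8-OH-DPAT. Nonspecific binding defined with 10 μM 5-HT. Incubated 1 h at room temperature, then filtered. Triplicates at 7–8 concentrations (10⁻¹¹–10⁻⁴ M). Ki by Cheng-Prusoff, means of ≥2 experiments.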

[6] = target: T2, 5-hydroxytryptamine receptor 1A (Homo sapiens, UniProt P08908); assay: as §1; method in brief: as §2
T2 sequence (P08908 whole entry): T1 sequence (whole entry)

Chain of 5-hydroxytryptamine receptor 6 (P50406 whole entry): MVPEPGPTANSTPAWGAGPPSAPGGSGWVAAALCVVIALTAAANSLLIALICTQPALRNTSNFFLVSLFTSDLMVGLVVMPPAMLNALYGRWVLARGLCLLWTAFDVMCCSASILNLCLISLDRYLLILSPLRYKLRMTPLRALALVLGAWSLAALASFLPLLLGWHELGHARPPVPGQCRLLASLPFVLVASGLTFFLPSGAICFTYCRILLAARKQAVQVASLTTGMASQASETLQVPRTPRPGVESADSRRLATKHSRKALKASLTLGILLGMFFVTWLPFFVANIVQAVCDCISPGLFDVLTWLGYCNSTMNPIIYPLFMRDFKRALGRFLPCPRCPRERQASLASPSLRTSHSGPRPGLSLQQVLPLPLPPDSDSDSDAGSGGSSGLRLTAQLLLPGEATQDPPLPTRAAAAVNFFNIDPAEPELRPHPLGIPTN

Structure (SMILES)	Ki [1] [nM]	pKa [2]	also measured
COc1cccc2c1ccn2S(=O)(=O)c1ccccc1	262	–	–
CC(=O)N1CCN(c2ccc3c(ccn3S(=O)(=O)c3ccccc3)c2)CC1	4850	0.9	–
O=S(=O)(c1ccccc1)n1ccc2c(N3CCCCC3)cccc21	128	5.4	–
O=S(=O)(c1ccccc1)n1ccc2c(-c3ccncc3)cccc21	1510	4.9	–
O=S(=O)(c1ccccc1)n1cc(N2CCCCC2)c2ccccc21	219	4.5	–
O=S(=O)(c1ccccc1)n1ccc2ccc(-c3ccncc3)cc21	38	4.9	Activity [3]: inactive; Activity [4]: inactive; Activity (D(2) dopamine receptor): inactive; Activity [5]: inactive
CCCCS(=O)(=O)n1ccc2c(N(C)C)cccc21	49900	–	–
O=S(=O)(c1ccccc1)n1ccc2cc(N3CCCCC3)ccc21	360	1.9	–
CN(C)c1cccc2c1ccn2S(=O)(=O)N1CCCCC1	39100	–	–
O=S(=O)(c1ccccc1)n1ccc2cc(-c3ccncc3)ccc21	409	4.5	–
O=S(=O)(C1CCCCC1)n1ccc2ccc(-c3ccncc3)cc21	2180	–	–
CN(C)c1cn(S(=O)(=O)c2ccccc2)c2ccccc12	474	4.2	–
O=S(=O)(c1ccccc1)n1cc(N2CCN(CC(F)(F)F)CC2)c2ccccc21	2030	3.6	–
CS(=O)(=O)n1ccc2ccc(-c3ccncc3)cc21	4050	–	–
CN(C)c1cccc2c1ccn2S(C)(=O)=O	4720	–	–
O=S(=O)(c1ccccc1)n1cc(-c2ccncc2)c2ccccc21	124	5	–
CN(C)c1ccc2ccn(S(=O)(=O)c3ccccc3)c2c1	211	-0.3	–
O=S(=O)(c1ccccc1)n1ccc2ccccc21	159	–	–
O=S(=O)(c1ccccc1)n1cc(-c2ccccc2)c2ccccc21	146	–	–
O=S(=O)(c1ccccc1)n1ccc2c(-c3ccccc3)cccc21	162	–	–
CN(C)c1cccc2c1ccn2S(=O)(=O)c1ccccc1	65	5	Activity [3]: inactive; Activity [4]: inactive; Activity (D(2) dopamine receptor): inactive; Activity [5]: inactive

Structure (SMILES)	Ki [1] [nM]	pKa [2]	also measured
COc1ccc2c(ccn2S(=O)(=O)c2ccccc2)c1	127	–	–
O=S(=O)(N1CCCCC1)n1ccc2ccc(-c3ccncc3)cc21	1660	–	–
CC(=O)N1CCN(c2cccc3c2ccn3S(=O)(=O)c2ccccc2)CC1	714	0.8	–
CN(C)c1cccc2c1ccn2Cc1ccccc1	2560	–	–
O=S(=O)(c1ccccc1)n1ccc2ccc(N3CCN(CC(F)(F)F)CC3)cc21	1200	3.6	–
CN(C)c1ccc2c(ccn2S(=O)(=O)c2ccccc2)c1	82	3.3	–
CCCCS(=O)(=O)n1ccc2ccc(-c3ccncc3)cc21	1150	–	–
CC(=O)N1CCN(c2ccc3ccn(S(=O)(=O)c4ccccc4)c3c2)CC1	97	-0.4	–
O=S(=O)(c1ccccc1)n1ccc2cc(N3CCN(CC(F)(F)F)CC3)ccc21	5250	3.4	–
O=S(=O)(c1ccccc1)n1ccc2cc(-c3ccccc3)ccc21	558	–	–
O=S(=O)(c1ccccc1)n1ccc2ccc(-c3ccccc3)cc21	178	–	–
O=S(=O)(c1ccccc1)n1ccc2c(O)cccc21	108	–	–
O=S(=O)(c1ccccc1)n1ccc2c(N3CCN(CC(F)(F)F)CC3)cccc21	1740	3.9	–
CN(C)c1cccc2c1ccn2S(=O)(=O)C1CCCCC1	4890	–	–
CN1CCN(c2cn(S(=O)(=O)c3ccccc3)c3ccccc23)CC1	–	7.4	–
CN1CCN(c2cccc3c2ccn3S(=O)(=O)c2ccccc2)CC1	–	7.3	Ki [4]: 41 nM; Ki [6]: 164 nM
c1ccc(Cn2ccc3ccc(-c4ccncc4)cc32)cc1	3260	–	–
CN1CCN(c2ccc3ccn(S(=O)(=O)c4ccccc4)c3c2)CC1	9	8.2	Ki (D(2) dopamine receptor): 241 nM; Ki [6]: 247 nM
CN1CCN(c2ccc3c(ccn3S(=O)(=O)c3ccccc3)c2)CC1	27	7.4	–
CC(=O)N1CCN(c2cn(S(=O)(=O)c3ccccc3)c3ccccc23)CC1	97	0.6	–
O=S(=O)(c1ccccc1)n1ccc2ccc(N3CCCCC3)cc21	403	-0.4	–
